PubChem BioAssay AID493236 (Broad Institute, 2011)
Records with an inconclusive call do not appear. Activity calls are given as the source filed them.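 Rule for the calls: active = luminescence cut by more than half of the full-inhibition control window in a dose series; inconclusive = no clear call, values can overlap the other calls; inactive = signal rising instead of falling, or the rest.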

Each molecule was assayed on proteasome chymotrypsin-like activity (human) (assay: proteasome chymotrypsin-like activity inhibitors, dose response, counter-screen for HIF pathway activator project, cell-based, U2OS, luminescence, dry powder, set 4 (AID 493236)). Details: U2OS cells, Proteasome-Glo chymotrypsin luminescence; series mostly up to 38 µM.
Method in brief: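 System: U2OS cells. Input: 2,500 U2OS cells per well. Compound dosing: 8-point threefold dilution series, source stock top 16.5 mM. Timing: 24 h plating, 4 h compound, 2 h reagent. Technique: Proteasome-Glo luminescence. Evaluation: percent activity relative to MG132 and DMSO. Controls: MG132 (1 µM) and DMSO. Repeats: each compound tested in duplicate.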

`O=C(NCCCn1ccnc1)c1cc(-c2ccccc2)on1` was tested. Which outcome did it give?
Its outcome is “inactive”.

`C[C@@H](Nc1nc(-c2ccccn2)nnc1-c1ccccc1)c1ccccc1` was tested. Which outcome did it give?
Its outcome is “inactive”.

`Cc1cccc(CNc2nc(-c3ccccn3)nnc2-c2ccccc2)c1` was tested. Which outcome did it give?
Its outcome is “inactive”.

`Oc1ccc(CN2CCc3ccccc3C2)c2cccnc12` was tested. Which outcome did it give?
Its outcome is “inactive”.

How did the outcome turn out when `Oc1ccc(CN2CCC(Cc3ccccc3)CC2)c2cccnc12` was run?
Its outcome is “inactive”.

Which outcome does the source give for `c1ccc(-c2nnc(-c3ccccn3)nc2NCCN2CCOCC2)cc1` here?
Its outcome is “inactive”.

For `COc1cccc(CNc2nc(-c3ccccn3)nnc2-c2ccccc2)c1`, which outcome is on record?
The outcome was “inactive”.

`O=C(NCCCN1CCOCC1)c1cc(-c2ccccc2)on1` was tested. Which outcome did it give?
Its outcome is “inactive”.

For `Cc1ccccc1CNc1nc(-c2ccccn2)nnc1-c1ccccc1`, which outcome is on record?
The outcome was “inactive”.

With `Clc1cccc(CNc2nc(-c3ccccn3)nnc2-c2ccccc2)c1` as the molecule, how does the outcome read?
The outcome was “inactive”.

For `OCC1CCN(c2nc(-c3ccccn3)nnc2-c2ccccc2)CC1`, which outcome is on record?
The outcome was “inactive”.

With `COc1ccc(CNc2nc(-c3ccccn3)nnc2-c2ccccc2)cc1` as the molecule, how does the outcome read?
Its outcome is “inactive”.

How did the outcome turn out when `c1ccc(-c2nnc(-c3ccccn3)nc2NCC2CCCCC2)cc1` was run?
The outcome was “inactive”.

How did the outcome turn out when `Cc1cccc(Nc2nc(-c3ccccn3)nnc2-c2ccccc2)n1` was run?
Its outcome is “inactive”.

With `COc1ccccc1N1CCN(Cc2ccc(O)c3ncccc23)CC1` as the molecule, how does the outcome read?
Its outcome is “inactive”.

For `O=C(NCCCO)c1cc(-c2ccccc2)on1`, which outcome is on record?
Its outcome is “inactive”.

With `Cc1ccc(CNC(=O)c2cc(-c3ccccc3)on2)cc1` as the molecule, how does the outcome read?
Its outcome is “inactive”.

`c1ccc(-c2nnc(-c3ccccn3)nc2Nc2cnc3ccccc3n2)cc1` was tested. Which outcome did it give?
Its outcome is “inactive”.

With `O=C(NCCN1CCOCC1)c1cc(-c2ccccc2)on1` as the molecule, how does the outcome read?
Its outcome is “inactive”.

`CCCCNC(=O)c1cc(-c2ccccc2)on1` was tested. Which outcome did it give?
Its outcome is “inactive”.

Which outcome does the source give for `Cc1ccc(CNc2nc(-c3ccccn3)nnc2-c2ccccc2)cc1C` here?
The outcome was “inactive”.

For `c1ccc(-c2ccc(CNc3nc(-c4ccccn4)nnc3-c3ccccc3)cc2)cc1`, which outcome is on record?
Its outcome is “inactive”.

`Cc1cccc(CNC(=O)c2cc(-c3ccccc3)on2)c1` was tested. Which outcome did it give?
The outcome was “inactive”.

How did the outcome turn out when `OCCCNc1nc(-c2ccccn2)nnc1-c1ccccc1` was run?
The outcome was “inactive”.

With `C[C@H](Nc1nc(-c2ccccn2)nnc1-c1ccccc1)C1CCCCC1` as the molecule, how does the outcome read?
The outcome was “inactive”.

`CC(C)(C)CCNc1nc(-c2ccccn2)nnc1-c1ccccc1` was tested. Which outcome did it give?
Its outcome is “inactive”.

With `c1ccc(-c2nnc(-c3ccccn3)nc2N2CCC(C3CCCCC3)C2)cc1` (stereo not given) as the molecule, how does the outcome read?
The outcome was “inactive”.

How did the outcome turn out when `O=C(c1cc(-c2ccccc2)on1)N1CCC(N2CCOCC2)CC1` was run?
The outcome was “inactive”.

Which outcome does the source give for `CN1CCN(C(=O)c2cc(-c3ccccc3)on2)CC1` here?
The outcome was “inactive”.

`c1ccc(-c2nnc(-c3ccccn3)nc2NCC2CCOCC2)cc1` was tested. Which outcome did it give?
The outcome was “inactive”.

`c1ccc(-c2nnc(-c3ccccn3)nc2NCCc2ccccn2)cc1` was tested. Which outcome did it give?
The outcome was “inactive”.

How did the outcome turn out when `O=C(Nc1ncc(-c2ccccc2)o1)c1cc(-c2ccccc2)on1` was run?
Its outcome is “inactive”.

`c1ccc(-c2nnc(-c3ccccn3)nc2NCC2CC2)cc1` was tested. Which outcome did it give?
The outcome was “inactive”.

How did the outcome turn out when `c1ccc(-c2nnc(-c3ccccn3)nc2N2CCC(c3ccccc3)C2)cc1` (stereo not given) was run?
The outcome was “inactive”.

Which outcome does the source give for `c1ccc(CCNc2nc(-c3ccccn3)nnc2-c2ccccc2)cc1` here?
Its outcome is “inactive”.

Which outcome does the source give for `c1ccc(-c2cccc(CNc3nc(-c4ccccn4)nnc3-c3ccccc3)c2)cc1` here?
Its outcome is “inactive”.

Which outcome does the source give for `O=C(NCCCCO)c1cc(-c2ccccc2)on1` here?
Its outcome is “inactive”.

`CC1CN(Cc2ccc(O)c3ncccc23)CC(C)O1` (stereo not given) was tested. Which outcome did it give?
The outcome was “inactive”.

How did the outcome turn out when `Cc1ccc(Nc2nc(-c3ccccn3)nnc2-c2ccccc2)cn1` was run?
Its outcome is “inactive”.

Which outcome does the source give for `O=C(Nc1ccc2ccccc2n1)c1cc(-c2ccccc2)on1` here?
Its outcome is “inactive”.
